# Laboratory results taken from ChEMBL document CHEMBL1255198, “Expanding the diversity of allosteric bcr-abl inhibitors” (J Med Chem, 2010).
# Test: Inhibition of Bcr-Abl E255K mutant in mouse BA/F3 cells assessed as cell growth inhibition
# Conditions: BaF3
row,EC50 [µM],SMILES
1,0.31,NS(=O)(=O)c1ccc(-c2cc(Nc3ccc(OC(F)(F)F)cc3)ncn2)cc1
2,0.36,CS(=O)(=O)Nc1ccc(-c2cc(Nc3ccc(OC(F)(F)F)cc3)ncn2)cc1
3,0.58,O=C(NCCO)c1cccc(-c2cc(Nc3ccc(OC(F)(F)F)cc3)ncn2)c1
4,0.52,FC(F)(F)Oc1ccc(Nc2cc(-c3cn[nH]c3)ncn2)cc1
5,1.33,CN1CCN(C(=O)c2cc3c(Nc4ccc(OC(F)(F)F)cc4)ncnc3s2)CC1
6,1.22,FC(F)(F)Oc1ccc(Nc2ncnc3c2ccn3CCN2CCOCC2)cc1
7,1.61,OCCn1ncc2c(Nc3ccc(OC(F)(F)F)cc3)ncnc21
8,0.5,CC(C)(C)n1ncc2c(Nc3ccc(OC(F)(F)F)cc3)ncnc21
9,0.6,NC(=O)c1cccc(-c2cc(Nc3ccc(OC(F)(F)F)cc3)ncn2)c1

# Test: Cytotoxicity against mouse BA/F3 cells
# Type: cell-based
# Conditions: BaF3
# Summary of the method: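 Parental IL-3-dependent murine Ba/F3 cells grown at 37 °C, 5% CO₂ in RPMI 1640 with 10% FBS, 1% L-glutamine and 10% WEHI-conditioned medium as IL-3 source. Growth after 48 h read by CellTiter-Glo luminescence.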
row,SMILES,EC50 [µM]
1,FC(F)(F)Oc1ccc(Nc2cc(NCCN3CCOCC3)ncn2)cc1,> 10
2,Fc1ccc(Nc2cc(-c3ccncc3)ncn2)cc1,> 10
3,Cc1ccc(C(=O)Nc2cccc(C(F)(F)F)c2)cc1NC(=O)c1cc2c(Nc3ccc(OC(F)(F)F)cc3)ncnc2s1,8.9
4,CS(=O)(=O)c1cccc(-c2cc(Nc3ccc(OC(F)(F)F)cc3)ncn2)c1,> 10
5,Nc1cccc(-c2cc(Nc3ccc(OC(F)(F)F)cc3)ncn2)c1,> 10
6,FC(F)(F)c1ccc(Nc2cc(-c3ccncc3)ncn2)cn1,> 10
7,FC(F)(F)Oc1ccc(Nc2ncnc(NCCN3CCOCC3)n2)cc1,> 10
8,FC(F)(F)Oc1ccc(Nc2ncnc3nn(Cc4cccnc4)cc23)cc1,> 10
9,NS(=O)(=O)c1ccc(-c2cc(Nc3ccc(OC(F)(F)F)cc3)ncn2)cc1,> 10
10,CS(=O)(=O)Nc1ccc(-c2cc(Nc3ccc(OC(F)(F)F)cc3)ncn2)cc1,2.21
11,COC(=O)c1cc2c(Nc3ccc(OC(F)(F)F)cc3)ncnc2s1,> 10
12,OCc1cc2c(Nc3ccc(OC(F)(F)F)cc3)ncnc2s1,> 10
13,O=C(O)c1cc2c(Nc3ccc(OC(F)(F)F)cc3)ncnc2s1,> 10
14,O=C(NCCO)c1cccc(-c2cc(Nc3ccc(OC(F)(F)F)cc3)ncn2)c1,> 10
15,O=C(NCCN1CCOCC1)c1cccc(-c2cc(Nc3ccc(OC(F)(F)F)cc3)ncn2)c1,> 10
16,O=C(NCCO)c1cc2c(Nc3ccc(OC(F)(F)F)cc3)ncnc2s1,> 10
17,CCNC(=O)c1cc2c(Nc3ccc(OC(F)(F)F)cc3)ncnc2s1,> 10
18,CNC(=O)c1cccc(-c2cc(Nc3ccc(OC(F)(F)F)cc3)ncn2)c1,> 10
19,O=C(c1cccc(-c2cc(Nc3ccc(OC(F)(F)F)cc3)ncn2)c1)N1CCOCC1,> 10
20,O=C(c1cc2c(Nc3ccc(OC(F)(F)F)cc3)ncnc2s1)N1CCNCC1,4.07
21,O=C(c1cc2c(Nc3ccc(OC(F)(F)F)cc3)ncnc2s1)N1CCN(N2CCCC2)CC1,5.77

row,SMILES,EC50 [µM]
1,FC(F)(F)Oc1ccc(Nc2cc(-c3cn[nH]c3)ncn2)cc1,> 10
2,Cn1cc(-c2cc(Nc3ccc(OC(F)(F)F)cc3)ncn2)cn1,> 10
3,CC(C)Cn1cc(-c2cc(Nc3ccc(OC(F)(F)F)cc3)ncn2)cn1,> 10
4,CN1CCN(C(=O)c2cc3c(Nc4ccc(OC(F)(F)F)cc4)ncnc3s2)CC1,2.69
5,O=C(c1cc2c(Nc3ccc(OC(F)(F)F)cc3)ncnc2s1)N1CCC(O)CC1,> 10
6,Cc1c(-c2cc(Nc3ccc(OC(F)(F)F)cc3)ncn2)cnn1-c1ccccc1,> 10
7,Cc1nn(C)c(C)c1-c1cc(Nc2ccc(OC(F)(F)F)cc2)ncn1,> 10
8,FC(F)(F)Oc1ccc(Nc2ncnc3[nH]ccc23)cc1,> 10
9,Cn1ccc2c(Nc3ccc(OC(F)(F)F)cc3)ncnc21,> 10
10,FC(F)(F)Oc1ccc(Nc2ncnc3c2ccn3CCN2CCOCC2)cc1,> 10
11,FC(F)(F)Oc1ccc(Nc2cc(-c3cnn(Cc4cccnc4)c3)ncn2)cc1,> 10
12,FC(F)(F)Oc1ccc(Nc2cc(-c3cccc4[nH]ccc34)ncn2)cc1,3.79
13,COc1ccc(Cn2ccc3c(Nc4ccc(OC(F)(F)F)cc4)ncnc32)cc1,> 10
14,COCCCNC(=O)CCn1ccc2c(Nc3ccc(OC(F)(F)F)cc3)ncnc21,> 10
15,FC(F)(F)Oc1ccc(Nc2cc(-c3ccc4[nH]ccc4c3)ncn2)cc1,> 10
16,FC(F)(F)Oc1ccc(Nc2cc(-c3ccnc4[nH]ccc34)ncn2)cc1,6.85
17,NC(=O)CCn1ccc2c(Nc3ccc(OC(F)(F)F)cc3)ncnc21,> 10
18,OCCn1ncc2c(Nc3ccc(OC(F)(F)F)cc3)ncnc21,> 10
19,CCn1ncc2c(Nc3ccc(OC(F)(F)F)cc3)ncnc21,> 10
20,Cc1nc(-c2cc(Nc3ccc(OC(F)(F)F)cc3)ncn2)cs1,> 10
21,CN(c1ccc(OC(F)(F)F)cc1)c1cc(NCCN2CCOCC2)ncn1,> 10

row,SMILES,EC50 [µM]
1,CCCn1ncc2c(Nc3ccc(OC(F)(F)F)cc3)ncnc21,6.6
2,FC(F)(F)Oc1ccc(Nc2ncnc3c2cnn3C2CCCCC2)cc1,9.3
3,COc1ccc(Nc2cc(NCCN3CCOCC3)ncn2)cc1,> 10
4,FC(F)(F)Oc1cccc(Nc2cc(NCCN3CCOCC3)ncn2)c1,> 10
5,NC(=O)Cn1ncc2c(Nc3ccc(OC(F)(F)F)cc3)ncnc21,3.3
6,FC(F)(F)Oc1ccc(Nc2ncnc3c2cnn3Cc2ccccc2)cc1,> 10
7,FC(F)(F)Oc1ccc(Oc2cc(NCCN3CCOCC3)ncn2)cc1,> 10
8,FC(F)(F)Oc1ccc(-c2cc(NCCN3CCOCC3)ncn2)cc1,> 10
9,FC(F)(F)Oc1ccc(Nc2ncnc3c2cnn3Cc2cccnc2)cc1,> 10
10,NC(=O)c1ccc(Cn2ncc3c(Nc4ccc(OC(F)(F)F)cc4)ncnc32)cc1,> 10
11,FC(F)(F)Oc1ccc(Nc2cc(NCCCN3CCOCC3)ncn2)cc1,> 10
12,FC(F)(F)Oc1ccc(Nc2cc(N3CCOCC3)ncn2)cc1,> 10
13,FC(F)(F)c1ccc(Nc2cc(NCCN3CCOCC3)ncn2)cc1,> 10
14,FC(F)(F)Oc1ccc(CNc2cc(NCCN3CCOCC3)ncn2)cc1,> 10
15,FC(F)(F)Oc1ccc(Nc2ncnc3c2cnn3CC2CCOC2)cc1 (stereo not drawn),> 10
16,CC(C)(C)n1ncc2c(Nc3ccc(OC(F)(F)F)cc3)ncnc21,7.3
17,FC(F)(F)Oc1ccc(Nc2cc(-n3ccnc3)ncn2)cc1,> 10
18,NC(=O)c1cccc(Oc2cc(Nc3ccc(OC(F)(F)F)cc3)ncn2)c1,> 10
19,Cc1c(NCCN2CCOCC2)ncnc1Nc1ccc(OC(F)(F)F)cc1,> 10
20,Cc1nc(NCCN2CCOCC2)cc(Nc2ccc(OC(F)(F)F)cc2)n1,1.11
21,FC(F)(F)Oc1ccc(Nc2ncnc3c2cnn3Cc2ccncc2)cc1,> 10

row,SMILES,EC50 [µM]
1,Cc1nc(C)c(Cn2ncc3c(Nc4ccc(OC(F)(F)F)cc4)ncnc32)s1,> 10
2,NC(=O)c1cccc(Nc2cc(Nc3ccc(OC(F)(F)F)cc3)ncn2)c1,> 10
3,FC(F)(F)Oc1ccc(Nc2nccc(NCCN3CCOCC3)n2)cc1,> 10
4,FC(F)(F)Oc1ccc(Nc2ccnc(NCCN3CCOCC3)n2)cc1,> 10
5,FC(F)(F)Oc1ccc(Nc2ncnc3[nH]ncc23)cc1,> 10
6,OCCn1cc2c(Nc3ccc(OC(F)(F)F)cc3)ncnc2n1,> 10
7,CCn1cc2c(Nc3ccc(OC(F)(F)F)cc3)ncnc2n1,> 10
8,NC(=O)c1ccc(-c2cc(Nc3ccc(OC(F)(F)F)cc3)ncn2)cc1,> 10
9,NC(=O)c1ccccc1-c1cc(Nc2ccc(OC(F)(F)F)cc2)ncn1,> 10
10,FC(F)(F)Oc1ccc(Nc2cncc(NCCN3CCOCC3)n2)cc1,> 10
11,FC(F)(F)Oc1ccc(Nc2ccc(NCCN3CCOCC3)nn2)cc1,> 10
12,CCCn1cc2c(Nc3ccc(OC(F)(F)F)cc3)ncnc2n1,> 10
13,FC(F)(F)Oc1ccc(Nc2ncnc3nn(C4CCCCC4)cc23)cc1,> 10
14,NS(=O)(=O)c1cccc(-c2cc(Nc3ccc(OC(F)(F)F)cc3)ncn2)c1,> 10
15,FC(F)(F)Oc1ccc(Nc2cc(-c3ccncc3)ncn2)cc1,> 10
16,CN(c1ccc(OC(F)(F)F)cc1)c1cc(-c2ccncc2)ncn1,> 10
17,COc1ccc(Nc2cc(-c3ccncc3)ncn2)cc1,> 10
18,FC(F)(F)c1ccc(Nc2cc(-c3ccncc3)ncn2)cc1,> 10
19,NC(=O)Cn1cc2c(Nc3ccc(OC(F)(F)F)cc3)ncnc2n1,> 10
20,FC(F)(F)Oc1ccc(Nc2ncnc3nn(Cc4ccccc4)cc23)cc1,> 10
21,NC(=O)c1cccc(-c2cc(Nc3ccc(OC(F)(F)F)cc3)ncn2)c1,> 10
